ChEMBL document CHEMBL1121966, “(2R*,3S*)-1-[125I]Iodo-2,3-bis(4-hydroxyphenyl)pentane ([125I]iodonorhexestrol) and (2R*,3S*)-1-[77Br]Bromo-2,3-bis(4-hydroxyphenyl)pentane ([77Br]bromonorhexestrol), two gamma-emitting estrogens that show receptor-mediated uptake by target tissues in vivo” (1982)
Where “and” joins values, the source holds several entries; their conditions need not be identical. Identical values can stand only once.

How the values were obtained:
[1] = Thyroid/blood distribution ratio was determined in immature female rats at 6 hr; assay type: functional
Outline: (§1)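 Immature (25 day) female Sprague-Dawley rats (ca. 50 g) were dosed iv (jugular or tail vein) in ethanol plus 0.9% NaCl/rat serum (1:1). Doses were 2 μCi of [125I]iodonorhexestrol (≤15 pmol/dose), or 2 μCi each of [77Br]bromonorhexestrol (≤1.25 pmol/dose) and 16α-[125I]iodoestradiol (2 pmol/dose). Rats were killed at 1, 3 or 6 h; blood and tissues were weighed and γ-counted. Thyroid weight assumed 0.005 g/100 g body weight. Mean ± SD.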

[2] = organism: Rattus norvegicus; experiment: Percent injected dose per gram esophagus at 6 hr; assay type: functional
Outline: (§2)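 Dual-label study in immature 25-day female Sprague-Dawley rats (ca. 50 g). Each received 2 μCi [77Br]bromo tracer (≤1.25 pmol/dose) and 2 μCi 16α-[125I]iodoestradiol (2 pmol/dose) by tail or jugular vein, in ethanol diluted with saline/rat serum 1:1. Rats were killed at 3 or 6 h; blood and 11 tissues were weighed and counted. Five rats per time point; mean ± SD.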

[3] = organism: Rattus norvegicus; experiment: Percent injected dose per gram liver at 1 hr; assay type: functional; outline: as §1
[4] = Lung/blood distribution ratio was determined in immature female rats at 6 hr; assay type: functional; outline: as §2
[5] = Thyroid/blood distribution ratio was determined in immature female rats at 1 hr with unlabeled estradiol; assay type: functional
Outline: (§3)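 Same iv biodistribution in immature female rats, killed at 1 h, with unlabeled estradiol coinjected to block receptor uptake: 9 μg with [125I]iodonorhexestrol (3 rats), 18 μg with the [77Br]bromonorhexestrol/16α-[125I]iodoestradiol pair (5 rats). Tissue and blood radioactivity were counted as % injected dose/g and tissue-to-blood ratio.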

[6] = organism: Rattus norvegicus; experiment: Percent injected dose per gram spleen at 1 hr; assay type: functional; outline: as §1
[7] = Ovary/blood distribution ratio was determined in immature female rats at 1 hr; assay type: functional
Outline: (§4)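 Immature (25-day, ca. 50 g) Sprague-Dawley female rats received an iv injection (jugular or tail vein) of HPLC-purified tracer in ethanol plus 0.9% NaCl/rat serum 1:1. Doses were 2 μCi [125I]iodo tracer (≤15 pmol), or 2 μCi [77Br]bromo tracer (≤1.25 pmol) with 2 μCi 16α-[125I]iodoestradiol. Animals were killed at 1 h; blood and tissues were weighed and γ-counted. Blocking: coinjected unlabeled estradiol, 9 μg (iodo) or 18 μg (bromo). Mean ± SD.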

[8] = organism: Rattus norvegicus; experiment: Percent injected dose per gram Muscle at 6 hr; assay type: functional; outline: as §2
[9] = organism: Rattus norvegicus; experiment: Percent injected dose per gram kidney at 3h; assay type: functional; outline: as §2
[10] = Muscle/blood distribution ratio was determined in immature female rats at 3h; assay type: functional; outline: as §2
[11] = Esophagus/blood distribution ratio was determined in immature female rats at 3h; assay type: functional; outline: as §2
[12] = organism: Rattus norvegicus; experiment: Percent injected dose per gram kidney at 1 hr with unlabeled estradiol; assay type: functional; outline: as §4
[13] = organism: Rattus norvegicus; experiment: Percent injected dose per gram lung at 1 hr; assay type: functional; outline: as §1
[14] = organism: Rattus norvegicus; experiment: Percent injected dose per gram thyroid at 1 hr; assay type: functional, Thyroid gland; outline: as §1
[15] = Tissue/blood distribution ratio was measured in immature female rats at 1h, unlabeled estradiol (18 microg) coinjected; assay type: functional
Outline: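 Immature female rats given iv [77Br]bromonorhexestrol with 16α-[125I]iodoestradiol (2 μCi each) plus 18 μg unlabeled estradiol coinjected; killed at 1 h. Tissue and blood were weighed and counted, and tissue-to-blood radioactivity ratios were computed; 5 animals, mean ± SD.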

[16] = Spleen/blood distribution ratio was determined immature female rats at 1 hr; assay type: functional; outline: as §1
[17] = organism: Rattus norvegicus; experiment: Percent injected dose per gram liver at 1 hr with unlabeled estradiol; assay type: functional; outline: as §3
[18] = organism: Rattus norvegicus; experiment: Percent injected dose per gram Uterus at 1 hr; assay type: functional; outline: as §4
[19] = Uterus/blood distribution ratio was measured in immature female rats at 1 hr; assay type: functional; outline: as §1
[20] = organism: Rattus norvegicus; experiment: Percent injected dose per gram Ovaries at 1 hr; assay type: functional; outline: as §4
[21] = Spleen/blood distribution ratio was determined immature female rats at 6 hr; assay type: functional; outline: as §1
[22] = Kidney/blood distribution ratio was determined in immature female rats at 6 hr; assay type: functional; outline: as §2
[23] = organism: Rattus norvegicus; experiment: Percent injected dose per gram Ovaries at 6 hr; assay type: functional; outline: as §2
[24] = organism: Rattus norvegicus; experiment: Percent injected dose per gram Uterus at 3h; assay type: functional; outline: as §2
[25] = Lung/blood distribution ratio was determined in immature female rats at 1 hr with unlabeled estradiol; assay type: functional; outline: as §4
[26] = Uterus/blood distribution ratio was measured in immature female rats at 6 hr; assay type: functional; outline: as §1
[27] = Ovary/blood distribution ratio was determined in immature female rats at 1 hr with unlabeled estradiol; assay type: functional; outline: as §4
[28] = organism: Rattus norvegicus; experiment: Percent injected dose per gram liver at 3h; assay type: functional; outline: as §1
[29] = organism: Rattus norvegicus; experiment: Percent injected dose per gram kidney at 6 hr; assay type: functional; outline: as §2
[30] = Spleen/blood distribution ratio was determined immature female rats at 3h; assay type: functional; outline: as §1
[31] = organism: Rattus norvegicus; experiment: % compound injected per gram uterus at 6 hr; assay type: functional
[32] = Esophagus/blood distribution ratio was determined in immature female rats at 6 hr; assay type: functional; outline: as §2
[33] = organism: Rattus norvegicus; experiment: Percent injected dose per gram blood at 1 hr with unlabeled estradiol; assay type: functional; outline: as §4
[34] = Uterus/blood distribution ratio was measured in immature female rats at 3h; assay type: functional; outline: as §1
[35] = organism: Rattus norvegicus; experiment: Percent injected dose per gram Ovaries at 3h; assay type: functional; outline: as §2
[36] = Kidney/blood distribution ratio was determined in immature female rats at 1 hr with unlabeled estradiol; assay type: functional; outline: as §4
[37] = organism: Rattus norvegicus; experiment: Percent injected dose per gram spleen at 1 hr with unlabeled estradiol; assay type: functional; outline: as §3
[38] = organism: Rattus norvegicus; experiment: Percent injected dose per gram spleen at 6 hr; assay type: functional; outline: as §1
[39] = Liver/blood distribution ratio was determined in immature female rats at 6 hr; assay type: functional; outline: as §2
[40] = Uterus/blood distribution of compound was measured in immature female rats at 1 hr with unlabeled estradiol; assay type: functional; outline: as §3
[41] = Ovary/blood distribution ratio was determined in immature female rats at 3h; assay type: functional; outline: as §2
[42] = Ovary/blood distribution ratio was determined in immature female rats at 6 hr; assay type: functional; outline: as §2
[43] = organism: Rattus norvegicus; experiment: Percent injected dose per gram lung at 1 hr with unlabeled estradiol; assay type: functional; outline: as §3
[44] = Muscle/blood distribution ratio was determined immature female rats at 1 hr with unlabeled estradiol; assay type: functional; outline: as §4
[45] = Esophagus/blood distribution ratio was determined in immature female rats at 1 hr with unlabeled estradiol; assay type: functional; outline: as §4
[46] = organism: Rattus norvegicus; experiment: Percent injected dose per gram lung at 6 hr; assay type: functional; outline: as §1
[47] = Uptake ratio was measured with 16-alpha-[125I]-iodo-17-beta-estradiol in immature rats at 6 hr; assay type: functional
Outline: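 Immature (25 day, ca. 50 g) female Sprague-Dawley rats received iv (jugular or tail vein) 2 μCi each of the 77Br ligand (≤1.25 pmol/dose) and 16α-[125I]iodoestradiol (2 pmol/dose), in ethanol plus 0.9% NaCl/rat serum 1:1. Rats were killed at 3 or 6 h, five per time point. Blood and tissues were weighed and counted. The 77Br/125I ratio was calculated per rat and averaged. Nontarget was the mean of esophagus, spleen, lung and muscle.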

[48] = organism: Rattus norvegicus; experiment: Percent injected dose per gram esophagus at 1 hr; assay type: functional; outline: as §4
[49] = Tissue/blood distribution ratio was measured in immature female rats at 3h; assay type: functional; outline: as §1
[50] = organism: Rattus norvegicus; experiment: Percent injected dose per gram blood at 3h; assay type: functional; outline: as §2
[51] = Thyroid/blood distribution ratio was determined in immature female rats at 3h; assay type: functional; outline: as §1
[52] = Thyroid/blood distribution ratio was determined in immature female rats at 1 hr; assay type: functional; outline: as §1
[53] = organism: Rattus norvegicus; experiment: Percent injected dose per gram Muscle at 1 hr; assay type: functional; outline: as §4
[54] = Lung/blood distribution ratio was determined in immature female rats at 1 hr; assay type: functional; outline: as §4

`CC[C@H](c1ccc(O)cc1)[C@@H](CBr)c1ccc(O)cc1` showed a Ratio [1] of 0.13, an Injected dose [2] of 0.68% and an Injected dose [3] of 1.28%. It also gave a Ratio [4] of 0.76, a Ratio [5] of 0.25 and an Injected dose [6] of 0.38%. For the same compound, the Ratio [7] was 1.98, the Injected dose [8] was 0.35% and the Injected dose [9] was 0.84%. It also gave a Ratio [10] of 0.29, a Ratio [11] of 0.49 and an Injected dose [12] of 0.7%. It also gave an Injected dose [13] of 0.42%, an Injected dose [14] of 0.26% and a Ratio [15] of 1. The Ratio [16] was 0.52, the Injected dose [17] was 1.46% and the Injected dose [18] was 3.16%. For the same compound, the Ratio [19] was 4.49, the Injected dose [20] was 1.38% and the Ratio [21] was 0.55. For the same compound, the Ratio [22] was 0.89, the Injected dose [23] was 1.93% and the Injected dose [24] was 3.59%. It also gave a Ratio [25] of 0.82, a Ratio [26] of 2.51 and a Ratio [27] of 0.74. The Injected dose [28] was 1.05%, the Injected dose [29] was 0.9% and the Ratio [30] was 0.48. For the same compound, the Injected [31] was 3.19, the Ratio [32] was 0.5 and the Injected dose [33] was 0.98%. It also gave a Ratio [34] of 2.86, an Injected dose [35] of 1.28% and a Ratio [36] of 0.84. It also gave an Injected dose [37] of 0.34%, an Injected dose [38] of 0.69% and a Ratio [39] of 0.69. The Ratio [40] was 0.98, the Ratio [41] was 1.23 and the Ratio [42] was 1.41. For the same compound, the Injected dose [43] was 0.8%, the Ratio [44] was 0.31 and the Ratio [45] was 0.59. The Injected dose [46] was 1.02%, the Ratio [47] was 0.58 and 0.33% and the Injected dose [48] was 0.38%. It also gave a Ratio [49] of 1, an Injected dose [50] of 1.24% and a Ratio [51] of 0.08. The Ratio [52] was 0.32, the Injected dose [53] was 0.29% and the Ratio [54] was 0.6.
